The list is not random: actives were taken first. Their share in the collection is about 3.7%.
Kir21 block = Kir2.1 (mouse) channel inhibition; P35561; HEK293-Kir2.1, FluxOR thallium flux fluorescence; stronger effect = lower value; B-score at 10 µM; 310,000 compounds, 0.85% hits;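 active = fluorescence ratio B-score at or below minus 3 SD of library scores, with starting-brightness B-score within 2 SD, cut at about -4.2 in these data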;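 note: channel flux triggered by added potassium and thallium sulfate stimulus; B-score of peak minus minimum fluorescence over baseline after thallium stimulus; more negative B-score means stronger Kir2.1 block with less thallium influx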
hERG protect = shields human hERG channel from block by proarrhythmic agents. Q12809. CHO-hERG, FluxOR thallium flux, dofetilide IC70 present. activation (rescue from dofetilide block), less the hit threshold, % at 10 µM. 310,000 compounds, 0.51% hits. AID 1511;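 active = activation above the mean of controls blocked by dofetilide plus 5 SD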;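 note: thallium influx through hERG after potassium depolarization seen as dye fluorescence rise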
KCNK3 inh = human KCNK3 channel inhibition, primary screen; CHO-KCNK3 thallium flux, FluxOR fluorescence; stronger effect = lower value; 340,000 compounds, 0.84% hits; B-score at 10 µM; AID 602410;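 active = B-score under library mean minus 4 SD, starting fluorescence ratio at most library mean plus 5 SD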;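 note: more negative B-score means stronger inhibition of thallium flux through KCNK3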
KCNK9 inh = human KCNK9 channel inhibition; Q9NPC2; HEK293 KCNK9, FluxOR thallium flux fluorescence; stronger effect = lower value; B-score at 10 µM; 310,000 compounds, 1.2% hits; AID 488922;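 active = ratio B-score over 3 SD below the library mean, with starting fluorescence within 5 SD of its mean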;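 note: negative B-score means less thallium flux so channel inhibition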
KCNQ1 pot = potentiates or activates the human KCNQ1 potassium channel | CHO-K1 KCNQ1, thallium flux FluxOR fluorescence; stronger effect = higher value | 310,000 compounds, 0.35% hits | B-score at 10 µM | P51787 | AID 2648;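 active = fluorescence ratio B-score, a plate-corrected score, at least three library SD, with initial intensity B-score within 5 SD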
Target sequence (P51787 whole entry, looked up): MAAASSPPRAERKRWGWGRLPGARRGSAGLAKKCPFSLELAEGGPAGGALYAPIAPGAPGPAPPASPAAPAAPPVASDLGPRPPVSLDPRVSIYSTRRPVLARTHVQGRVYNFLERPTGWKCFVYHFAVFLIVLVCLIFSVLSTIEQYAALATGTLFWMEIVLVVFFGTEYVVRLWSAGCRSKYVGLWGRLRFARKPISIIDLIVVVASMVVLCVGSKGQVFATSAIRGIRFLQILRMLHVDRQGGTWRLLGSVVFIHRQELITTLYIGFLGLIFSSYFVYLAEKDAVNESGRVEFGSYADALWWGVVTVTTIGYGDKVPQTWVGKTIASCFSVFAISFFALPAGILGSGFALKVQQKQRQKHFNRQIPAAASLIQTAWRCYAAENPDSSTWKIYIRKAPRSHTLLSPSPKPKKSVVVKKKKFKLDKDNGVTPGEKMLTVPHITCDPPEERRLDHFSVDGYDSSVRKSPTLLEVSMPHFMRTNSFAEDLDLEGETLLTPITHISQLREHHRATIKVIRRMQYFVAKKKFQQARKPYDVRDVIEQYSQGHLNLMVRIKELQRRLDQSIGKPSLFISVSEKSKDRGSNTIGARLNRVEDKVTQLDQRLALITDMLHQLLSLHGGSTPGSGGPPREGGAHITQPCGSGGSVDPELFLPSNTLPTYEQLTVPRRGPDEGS
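Assay system: CHO-K1 cells stably expressing KCNQ1; Medium: assay buffer with matched DMSO; Also added: K+/Tl+ depolarizing stimulus; Dosing: single dose; Timing: dye 90 min, compound 20 min, room temperature; Measured by: kinetic FluxOR thallium fluorescence, 10-s 1-Hz baseline, 110-s post-stimulus read; Read-out: peak-minus-minimum fluorescence over initial fluorescence, negative-control normalized, B-scored.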
KCNQ1 inh = human KCNQ1 channel inhibition; P51787; CHO-K1 KCNQ1, FluxOR thallium flux fluorescence; stronger effect = higher value; B-score at 10 µM; 310,000 compounds, 1.3% hits;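 active = compounds whose thallium flux B-score, printed positive for inhibition, exceeds three library SD while starting fluorescence stays within three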;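 note: channel opened by potassium depolarization with thallium stimulus after 20 min compound exposure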
Hits are given with their value; – = inactive; · = not tested or not shown.

SMILES	Kir21 block	hERG protect	KCNK3 inh	KCNK9 inh	KCNQ1 pot	KCNQ1 inh
O=C(Nc1ccc2[nH]c(=S)sc2c1)Nc1ccccc1F	–	11	–	–	15	–
COc1cc(OC)c(C(=O)OCC(=O)Nc2ccccc2Cl)cc1OC	–	–	–	–	–	–
O=C(N/N=C/C1=C(N2CCOCC2)C(=C\c2ccccc2)/CC1)Nc1ccccc1	–	–	–	–	–	–
O=C(COC(=O)CNC(=O)c1ccccc1Cl)Nc1cc(C(F)(F)F)ccc1Cl	·	·	–	·	·	·
c1ccc(CNc2ncnc3sc4c(c23)CCCC4)nc1	–	–	–	–	–	–
CC1CCN(CC(=O)N2CCCc3c2c(=O)oc2ccc(OCc4ccccc4)cc32)CC1	–	–	–	–	–	–
C=CCn1c(=S)[nH]c2nc3c(cc2c1=O)CCCC3	–	5.9	–	–	9	–
CCC(O)c1c(-c2ccccc2)nn(C)c1Cl (stereo not drawn)	–	–	–	–	–	–
COc1ccc2nc(N(CCN(C)C)C(=O)c3ccc4ccccc4c3)sc2c1	–	–	–	–	–	–
C(=C\c1ccccc1)/CSc1nnc(-c2ccncc2)n1Cc1ccco1	-5.1	–	–	–	–	–
Cc1cc(OCc2cc(C(=O)N(C)CCCN3CCOCC3)no2)cc(C)c1Cl	–	–	–	–	–	–
COc1ccc(NC(=O)CCOc2ccccc2C)cc1S(=O)(=O)N1CCCCC1	–	–	–	–	–	–
CC(OC(=O)/C(C#N)=C/c1ccc(N(C)C)cc1)C(=O)N(C)c1ccccc1 (stereo not drawn)	–	–	–	–	–	8
CCOC(=O)c1cc(S(=O)(=O)Nc2ccc(OC)cc2OC)cn1C	–	–	–	–	–	–
Cc1c(Cl)cccc1NC(=O)CSc1ncnc2c1cnn2CCO	–	–	–	–	–	–
O=[N+]([O-])c1ccc2nc(-c3ccc(Cl)cc3)n(OCc3ccccc3)c2c1	–	–	–	–	–	6
c1ccc(CCNCCCOc2cccc3ccccc23)cc1	-16.3	–	–	–	–	–
O=C(NCc1ccccc1)c1ccc2c(=O)[nH]c3c(C(=O)NCC4CCCO4)sc(=S)n3c2c1 (stereo not drawn)	–	–	–	–	–	8
Cn1c(C(=O)N2CCCC(C(=O)NCc3cccs3)C2)cc2sccc21 (stereo not drawn)	–	6.0	–	–	–	–
O=C(NCCS(=O)(=O)N1CCN(Cc2ccccc2)CC1)c1ccccc1	–	–	–	–	–	–
Cc1cc(O)c(-c2cc(O)c(C)cc2O)cc1O	-4.8	–	–	–	–	–
CC(=O)N/C(=C/c1ccc2c(c1)OCO2)C(=O)O	–	–	–	–	9	–
COc1ccc(N(CC(=O)Nc2ccccc2C(F)(F)F)C2=NC3CS(=O)(=O)CC3S2)cc1 (stereo not drawn)	–	–	–	–	–	–
CN1CCN(CC(=O)c2ccccc2F)CC1	–	–	–	–	–	–
O=S(=O)(Nc1nc2ccccc2nc1Cl)c1ccc(Br)cc1	–	–	–	–	–	9
SMILES	Kir21 block	hERG protect	KCNK3 inh	KCNK9 inh	KCNQ1 pot	KCNQ1 inh
CC(NCC(O)COCCC12CC3CC(CC(C3)C1)C2)c1ccccc1 (stereo not drawn)	-12.2	–	–	–	–	8
O=C(c1ccc(-c2ccccc2Cl)o1)N1CCC1	·	·	–	·	·	·
COc1ccc(/C=C2\SC(c3ccc(C)cc3)=NC2=O)cc1OC	–	9.7	–	–	–	–
CC1=C(C(=O)Nc2ccccc2)C(c2cccs2)NC(=O)N1 (stereo not drawn)	–	–	–	–	–	–
NNC(=O)c1[nH]c2ccc([N+](=O)[O-])cc2c1-c1ccccc1	–	–	–	–	–	–
CC(C)n1c(SCC(=O)NC2CC2)nnc1C1CC1	–	–	–	–	–	–
Cc1ccc(C(=O)N/N=C(/CC(=O)c2cccs2)C(F)(F)F)cc1	–	16.4	–	–	13	–
COc1ccc(C)cc1C1=Nc2ccccc2C1(C)C	-4.97	–	–	–	–	–
O=C(Nc1nc2ccc(SC(F)F)cc2s1)c1ccc(NS(=O)(=O)c2ccc(F)c(F)c2)cc1	–	–	–	-6.77	–	–
CC(CCc1ccccc1)NC(=O)COc1cc(F)ccc1[N+](=O)[O-] (stereo not drawn)	–	–	–	–	24	–
O=c1[nH][nH]c(-c2ccccc2O)c1C(C[N+](=O)[O-])c1ccc(Br)cc1 (stereo not drawn)	–	–	–	–	–	–
O=C(Cc1cccs1)Nc1ccccc1F	–	–	–	–	–	–
CC(=O)C1=C(C)NC(SCC(=O)Nc2nc3ccccc3s2)=C(C#N)C1c1ccc(Cl)cc1 (stereo not drawn)	–	–	–	–	–	7
Cc1ccc(NC(=O)c2cc(S(=O)(=O)N3CCC4(CC3)OCCO4)ccc2F)cc1	–	–	–	–	–	–
CN(C)c1oc(-c2ccccc2[N+](=O)[O-])nc1C#N	–	4.7	–	–	–	–
CC(C)Cn1c(=O)c(C(=O)N/N=C/c2cccc(F)c2)c(O)c2ccccc21	–	–	–	–	9	–
Cc1sc2ncn(-c3ccccc3)c(=O)c2c1C	–	–	–	–	–	–
O=C(N/N=C/c1cn(-c2ccccc2)nc1-c1ccc(F)cc1)c1ccc(Br)o1	–	–	-8.7	–	–	–
CC1CC2(CCCCC2)Nc2c1ccc1ccccc21 (stereo not drawn)	–	–	–	–	–	–
O=C(c1ccccc1Cl)N1CCN(Cc2ccc3c(c2)OCO3)CC1	–	–	–	-7	–	–
CC(C)(C)C(=O)NC(=S)NNC(=O)c1ccc(-c2ccccc2)cc1	–	6.3	–	–	66	–
O=[N+]([O-])c1c(Nc2ccccc2O)ccc2nonc12	–	–	–	–	–	–
O=C(Nc1cccc(Cl)c1N1CCCC1)c1cc2ccccc2o1	–	–	–	–	–	–
Oc1ccc(/C=N/N(c2ccccc2)c2ccccc2)cc1O	–	–	–	–	–	6
N#CC1=C(N)Oc2ccc3ccccc3c2C1c1cccnc1 (stereo not drawn)	–	4.9	–	–	–	–
SMILES	Kir21 block	hERG protect	KCNK3 inh	KCNK9 inh	KCNQ1 pot	KCNQ1 inh
O=C(CSc1nc2ccccc2nc1N1CCCCC1)N1CCN(c2ccccc2)CC1	–	–	–	–	–	6
CN(C)c1nc2c(c(=O)n(C)c(=O)n2C)n1Cc1ccccc1	–	–	–	–	–	–
COc1cc(C(=O)N[C@H](C(=O)OCC(=O)NC2CCCCCC2)C(C)C)cc(OC)c1OC	·	·	–	·	·	·
O=C(CC(=O)c1ccccc1O)c1cccc(F)c1	–	–	–	–	37	–
Cc1nc(SCC(=O)NCC2CCCO2)[nH]c(=O)c1C (stereo not drawn)	–	–	–	–	–	–
CC(C)(C)C(=O)NNC(=O)c1cc(C(C)(C)C)nn1Cc1ccccc1	–	–	–	–	–	–
